Results pooled from the literature.
Each line is one published result; the experiments were not run side by side.
Observed: cell growth or viability

| SMILES | cell line | technique | time | IC50 |
| --- | --- | --- | --- | --- |
| CCn1c2ccccc2c2cc(C3CC(c4cc5ccccc5oc4=O)=NN3c3cccc(Cl)c3)ccc21 (stereo not drawn) | NRK-52E | MTT | 24 h | 41 µM |
| CC1=C(O)C(=O)C=C2C1=CC=C1[C@@]2(C)CC[C@@]2(C)[C@@H]3C[C@](C)(C(=O)OCCCN4C(=O)C5C=CC=CC5C4=O)CC[C@]3(C)CC[C@]12C (stereo partly drawn) | Bel-7402 | MTT | 48 h | 0.83 µM |
| CC(C)C[C@H](NC(=O)[C@H](Cc1ccccc1)NC(=O)c1cnccn1)B(O)O | NCI-H1573 | ATP luminescence |  | 0.029 µM |
| O=C(O)C(c1c[nH]c2ccccc12)c1c[nH]c2ccccc12 | KG-1 |  | 48 h | > 20 µM |
| CC1=C(O)C(=O)C=C2C1=CC=C1[C@@]2(C)CC[C@@]2(C)[C@@H]3C[C@](C)(C(=O)OCCCCCCCO)CC[C@]3(C)CC[C@]12C | Bel-7402 | MTT | 48 h | 0.74 µM |
| O=C(O)/C=C/c1ccc(C(c2c[nH]c3ccccc23)c2c[nH]c3ccccc23)s1 | KG-1 |  | 48 h | > 20 µM |
| COc1cc(-c2ncn(/C=C\C(=O)OC(C)C)n2)cc(C(F)(F)F)c1 | KG-1 |  | 72 h | 0.165 µM |
| Cc1ccc2[nH]cc(C(c3ccc(/C=C/C(=O)O)s3)c3c[nH]c4ccc(C)cc34)c2c1 | KG-1 |  | 48 h | > 5 µM |
| Cc1[nH]c(/C=C2\C(=O)Nc3ccc(S(=O)(=O)N(C)c4cccc(Cl)c4)cc32)c(C)c1C(=O)N1CCN(C)CC1 | Rh18 |  | 72 h | 4.07 µM |
| CC1=C(O)C(=O)C=C2C1=CC=C1[C@@]2(C)CC[C@@]2(C)[C@@H]3C[C@](C)(C(=O)OCCCCCO)CC[C@]3(C)CC[C@]12C | Bel-7402 | MTT | 48 h | 0.59 µM |
| CCn1c2ccccc2c2cc(C3CC(c4cc5c(ccc6ccccc65)oc4=O)=NN3C(N)=O)ccc21 (stereo not drawn) | NRK-52E | MTT | 24 h | 59.1 µM |
| CC(C)n1cc(C(c2ccc(/C=C/C(=O)O)s2)c2cn(C(C)C)c3ccccc23)c2ccccc21 | KG-1 |  | 48 h | > 5 µM |
| CCn1c2ccccc2c2cc(/C=C/C(=O)c3cc4cccc(OC)c4oc3=O)ccc21 | NRK-52E | MTT | 24 h | 115 µM |
| COc1cc(N2CCC(N3CCN(C)CC3)CC2)ccc1Nc1ncc(Cl)c(Nc2ccccc2S(=O)(=O)C(C)C)n1 | Rh18 |  | 72 h | 0.27 µM |
| CCn1c2ccccc2c2cc(C3CC(c4cc5c(ccc6ccccc65)oc4=O)=NN3c3cccc(Cl)c3)ccc21 (stereo not drawn) | NRK-52E | MTT | 24 h | 57.1 µM |
| CC1=C(O)C(=O)C=C2C1=CC=C1[C@@]2(C)CC[C@@]2(C)[C@@H]3C[C@](C)(C(=O)OCCCCO)CC[C@]3(C)CC[C@]12C | Bel-7402 | MTT | 48 h | 0.63 µM |
| O=C(O)c1ccc(C(c2c[nH]c3ccccc23)c2c[nH]c3ccccc23)cc1 | KG-1 |  | 48 h | > 20 µM |
| CC1=C(O)C(=O)C=C2C1=CC=C1[C@@]2(C)CC[C@@]2(C)[C@@H]3C[C@](C)(C(=O)OCCCn4ccc5ccccc54)CC[C@]3(C)CC[C@]12C | Bel-7402 | MTT | 48 h | 5.42 µM |
| COc1cc2c(Oc3ccc(NC(=O)C4(C(=O)Nc5ccc(F)cc5)CC4)cc3F)ccnc2cc1OCCCN1CCOCC1 | Rh18 |  | 72 h | 0.31 µM |
| CCn1c2ccccc2c2cc(/C=C/C(=O)c3cc4ccccc4oc3=O)ccc21 | NRK-52E | MTT | 24 h | 94.6 µM |
| Oc1ccc(C(c2c[nH]c3ccccc23)c2c[nH]c3ccccc23)cc1 | KG-1 |  | 48 h | > 20 µM |
| N[C@@H](CC(=O)N1CCN(C(c2ccc(F)cc2)c2ccc(F)cc2)CC1)C(=O)N1Cc2ccccc2C1 | KG-1 | ATP luminescence | 48 h | 9.31 µM |
| COc1cc(Nc2nccc(-c3cnn4nc(OC)ccc34)n2)cc(C(F)(F)F)c1 | NCI-H1573 | ATP luminescence |  | 0.63 µM |
| Cn1cc(C(c2ccc(C(=O)O)cc2)c2cn(C)c3ccccc23)c2ccccc21 | KG-1 |  | 48 h | > 20 µM |
| CCn1c2ccccc2c2cc(C3CC(c4cc5c(ccc6ccccc65)oc4=O)=NN3c3ccc(C)cc3)ccc21 (stereo not drawn) | NRK-52E | MTT | 24 h | 79.9 µM |
| CC1=C(O)C(=O)C=C2C1=CC=C1[C@@]2(C)CC[C@@]2(C)[C@@H]3C[C@](C)(C(=O)OCCO)CC[C@]3(C)CC[C@]12C | Bel-7402 | MTT | 48 h | 0.68 µM |
| CCn1c2ccccc2c2cc(/C=C/C(=O)c3cc4c(ccc5ccccc54)oc3=O)ccc21 | NRK-52E | MTT | 24 h | 82.7 µM |
| CC(C)[C@H](N)C(=O)N1CCC[C@H]1B(O)O | KG-1 | ATP luminescence | 48 h | 0.12 µM |
| CC1=C(O)C(=O)C=C2C1=CC=C1[C@@]2(C)CC[C@@]2(C)[C@@H]3C[C@](C)(C(=O)OCCCO)CC[C@]3(C)CC[C@]12C | Bel-7402 | MTT | 48 h | 0.58 µM |
| CCn1c2ccccc2c2cc(C3CC(c4cc5ccccc5oc4=O)=NN3C(C)=O)ccc21 (stereo not drawn) | NRK-52E | MTT | 24 h | 116 µM |
